Laboratory results as given in paper PMC7671694 (Pharmaceutical Biology, 2020).
Entries after “also recorded” stand apart in the source; their conditions may differ.

Tests used:
Type in all cases: in vivo, Swiss male mice
[1] = test system: scopolamine-induced memory impairment in mice; test: Y-maze test in scopolamine-treated mice; conditions: scopolamine 1.5 mg/kg i.p. alone; compared with control group; p < 0.01
Summary of the method: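 Swiss male mice, n = 10/group. Test compound p.o. in saline 1 h before, scopolamine 1.5 mg/kg i.p. 30 min before a 10-min session. Arm entry means all four legs inside. Alternation (%) = alternations/(total entries − 2) × 100; entries serve as locomotor index. Arms cleaned with 10% ethanol. One-way ANOVA, Tukey; mean ± SEM.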

[2] = test system: scopolamine-induced memory impairment in mice; test: Novel object recognition test; conditions: test phase
Summary of the method: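 Swiss male mice, n = 10/group. Test compound (5, 10 or 15 mg/kg) p.o. in saline 1 h before, scopolamine 1.5 mg/kg i.p. 30 min before. Box is 45 × 45 × 50 cm; 5-min sample phase, then 5-min test 24 h later with one object replaced. Nose/forepaw contact is scored as exploration, normalized to total exploration time. Repeated-measures two-way ANOVA, Tukey; mean ± SEM.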

[3] = test system: scopolamine-induced memory impairment in mice; test: Morris water maze; conditions: scopolamine 1.5 mg/kg i.p. alone
Summary of the method: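 Swiss male mice, n = 10/group. Test compound p.o. in saline 1 h before, scopolamine 1.5 mg/kg i.p. 30 min before each session. Training runs over 6 days, 4 trials/day about 2 min apart, maximum 1 min per trial, then 10 s on the platform if not found. Day 7 probe without platform. Mean ± SEM; repeated-measures two-way ANOVA (training), one-way ANOVA (probe), Tukey.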

[4] = training trials, day 1 to day 6

## CN1[C@@H]2C[C@@H](OC(=O)[C@H](CO)c3ccccc3)C[C@H]1[C@@H]1O[C@@H]12 [scopolamine]
[1]
  spontaneous alternation (%): significantly lower; also recorded: significantly decreased
[2]; scopolamine 1.5 mg/kg i.p. alone, p > 0.05
  normalized time exploring novel object versus familiar object: no statistically significant difference
[3]; probe trial day 7, compared with control group
  time spent in the target quadrant: significantly lower; also recorded: decreased
[3]; [4]
  escape latency: no significant differences
  travel (swimming) distance: no significant differences

## COc1cc2c(cc1OC)C(=O)C(CC1CCN(Cc3ccccc3)CC1)C2 (stereo not drawn) [donepezil]
[2]; 5 mg/kg p.o. + scopolamine 1.5 mg/kg i.p., p < 0.001
  normalized time exploring novel object versus familiar object: significantly longer
